SENP8 block-1 – inhibitors of human SENP8 protease. Q96LD8. recombinant SENP8, Nedd8 substrate fluorescence. inhibition, % at 20 µM. 0.64% of 360,000 active; in the data active = inhibition mostly above about 40%, no sharp cut-off; inactive = mostly below about 27%
Target sequence (Q96LD8 whole entry, looked up): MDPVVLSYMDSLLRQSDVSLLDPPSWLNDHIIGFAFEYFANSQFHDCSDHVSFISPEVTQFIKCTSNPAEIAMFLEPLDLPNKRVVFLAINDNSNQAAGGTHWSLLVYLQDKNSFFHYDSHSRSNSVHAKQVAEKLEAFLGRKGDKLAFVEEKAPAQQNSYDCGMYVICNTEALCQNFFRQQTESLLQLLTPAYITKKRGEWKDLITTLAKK
Apaf-1 inh – blocks human Apaf-1 apoptosome activity. O14727. reconstituted apoptosome caspase-3 activity, DEVD-Rh110 fluorescence. inhibition, % at 20 µM. 0.71% of 330,000 active; active = inhibition of at least 40% at 20 µM
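detection = Rh110 fluorescence intensity | test system = biochemical Apaf-1 apoptosome reconstitution | also added = cytochrome c and DEVD-Rh110 substrate | schedule = 30 min plus 50 min, RT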
SENP6 block – blocks the human protease SENP6. Q9GZR1. Recombinant SENP6 catalytic domain, aminoluciferin luminescence. inhibition, % at 10 µM. 1.8% of 330,000 active. AID 2599;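 active = inhibition above about 50% at the single tested dose, limit read from the data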
UBC13 polyUb – blocks human UBC13 polyubiquitin chain formation. P61088. TR-FRET. inhibition, % at 20 µM. 0.47% of 330,000 active. AID 485273; in the data active = inhibition above about 45%, passing the limit was not always enough; inconclusive = no clear call, values can overlap the other calls
SENP7 block – blocks the human protease SENP7; Q9BQF6; recombinant SENP7, Z-RLRGG-aminoluciferin luminescence, 40 min; inhibition, % at 5 µM; 1.5% of 330,000 active;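 active = inhibition above about 50% at the single test dose, limit read from the data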
Target sequence (Q9BQF6 706-1050 limits assumed): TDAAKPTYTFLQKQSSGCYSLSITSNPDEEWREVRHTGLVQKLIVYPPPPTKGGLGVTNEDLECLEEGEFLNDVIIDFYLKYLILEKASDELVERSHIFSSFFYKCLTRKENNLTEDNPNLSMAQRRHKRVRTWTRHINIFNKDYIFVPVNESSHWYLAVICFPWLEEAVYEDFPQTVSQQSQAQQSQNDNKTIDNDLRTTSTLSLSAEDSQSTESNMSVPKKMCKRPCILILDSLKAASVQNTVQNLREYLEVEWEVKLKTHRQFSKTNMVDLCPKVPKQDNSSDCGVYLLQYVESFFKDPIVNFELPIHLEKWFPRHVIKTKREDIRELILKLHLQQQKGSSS
SENP8 block-2 – inhibitors of human SENP8 protease. Q96LD8. purified SENP8, Z-RLRGG-aminoluciferin cleavage, luminescence. inhibition, % at 10 µM. 1.2% of 330,000 active. AID 2540; in the data active = inhibition above about 50%
Casp3 counter – caspase-3 inhibition (UBC13 counter-screen). shares compounds with UBC13 polyUb. Recombinant caspase-3, Caspase-Glo 3/7 luminescence, 60 min. 4% of 1,400 active. AID 488856. inhibition, % at 20 µM;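 active = mean inhibition across replicates above about 26%, limit read from the data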
UBC13 confirm – human UBC13 polyubiquitin inhibition, confirmed; 68% of 1,400 active; shares compounds with UBC13 polyUb; UBC13 polyubiquitination, TR-FRET, biochemical; inhibition, % at 10 µM; in the data active = inhibition above about 45%; inconclusive = no clear call, values can overlap the other calls
Each line names hits and unclear results; the compound was inactive in the other large screens (follow-up assays come after a bar, where shown). Rows were chosen to be rich in hits. Some 3.1% of all compounds tested hit in one or more screens of this group.

O=C(COc1ccc(Cl)cc1)NNC(=O)c1ccccn1	UBC13 polyUb 71 | Casp3 counter inactive | UBC13 confirm 97
COCc1cc(=O)[nH]c(Nc2nc3ccccc3o2)n1	UBC13 polyUb 81 | Casp3 counter 43 | UBC13 confirm 81
CCNC(=O)C1CCCN(C(=O)c2ccc3c(c2)CCO3)CC1 (stereo not drawn)	none (no result: Apaf-1 inh, SENP6 block, UBC13 polyUb, SENP7 block, SENP8 block-2)
CCOC(=O)c1c(C)n(-c2ccc(C)cc2)c2ccc(OCC(O)CNCC3CCCO3)cc12 (stereo not drawn)	UBC13 polyUb 56.3 | Casp3 counter inactive | UBC13 confirm 76.8
CCCCCc1cc(=O)oc2c(C(CCN(CC)CC)c3ccc(N(C)C)cc3)c(OC)cc(OC)c12 (stereo not drawn)	UBC13 polyUb 79.9 | Casp3 counter inactive | UBC13 confirm inactive
COC(=O)c1cccc(NC(=O)Cc2coc3cc(OC)ccc23)c1	UBC13 polyUb 47.5 | Casp3 counter inactive | UBC13 confirm 52.7
COc1ccccc1NC(=O)c1cc(S(=O)(=O)N2CCC3(CC2)OCCO3)ccc1F	UBC13 polyUb 56 | Casp3 counter inactive | UBC13 confirm inactive
C#CCOCCOCCOCCNc1nc(N2CCN(C(=O)C([C@@H](C)O)n3cc([C@@H](N)CCCCN)nn3)CC2)nc(N2CCN(C(=O)[C@H](CC(N)=O)n3cc(C(N)[C@@H](C)CC)nn3)CC2)n1 (stereo partly drawn)	none
COC(=O)C1=C(C)N(Cc2ccccc2)C(=NCc2cccc(C(F)(F)F)c2)N[C@H]1c1cccc(F)c1	UBC13 polyUb 97.3 | Casp3 counter inactive | UBC13 confirm 84.1
COc1ccccc1NC(=O)COC(=O)c1cc(C)nc2ccccc12	UBC13 polyUb 48 | Casp3 counter inactive | UBC13 confirm inactive
Cn1c(=O)n(CC(=O)NCC2CCCO2)c(=O)c2c3c(sc21)COC(C)(C)C3 (stereo not drawn)	none
COc1cccc(CNc2nc(-c3cccnc3)nc3ccccc23)c1	UBC13 polyUb 53 | Casp3 counter inactive | UBC13 confirm inactive
O=c1[nH]c(=S)[nH]c2c1[C@H](CCc1cccc(Cl)c1)O[C@H](C1CC1)C2	none (no result: Apaf-1 inh, SENP6 block, UBC13 polyUb, SENP7 block, SENP8 block-2)
COCCNC(=O)C1(C)Cc2c(-c3cccc(C(F)(F)F)c3)ccnc2O1 (stereo not drawn)	none (no result: Apaf-1 inh, SENP6 block, UBC13 polyUb, SENP7 block, SENP8 block-2)
CC(=O)c1ccc(Sc2ccc(C(C)=O)cc2)cc1	UBC13 polyUb 45 | Casp3 counter inactive | UBC13 confirm inactive
Cc1ccc(OCCCC(=O)NNC(=O)c2ccccn2)cc1	UBC13 polyUb 56 | Casp3 counter inactive | UBC13 confirm inactive
CCCCCc1cc(=O)oc2c(C(CCN3CCCCC3)c3cc(OC)c(OC)c(OC)c3)c(OC)cc(OC)c12 (stereo not drawn)	UBC13 polyUb 81.3 | Casp3 counter inactive | UBC13 confirm 46.0
COC(=O)c1c(NC(=O)C(=O)N2CCCC2)sc2c1CC(C)(C)OC2	UBC13 polyUb 48 | Casp3 counter inactive | UBC13 confirm 100
COc1cc(C(c2c(C)[nH][nH]c2=O)c2c(C)[nH][nH]c2=O)ccc1OC(C)C	none
CC(C)(C)OC(=O)[C@H](CCCCN)NC(=O)c1[nH]cnc1C(=O)N[C@@H](Cc1ccccc1)C(=O)OCc1ccccc1	Apaf-1 inh 65, UBC13 polyUb 72 | Casp3 counter inactive | UBC13 confirm 69
Cc1ccc(C)c(N2CCN(CCCNC(=O)CCC(=O)N3CCOc4ccc(Cl)cc43)CC2)c1	UBC13 polyUb 60 (no result: SENP8 block-1) | Casp3 counter inactive | UBC13 confirm 80
CCCc1[nH]n(-c2nc3ccccc3s2)c(=O)c1C=NCC(C)C	none
Cc1cnc(C(=O)Nc2ccc3c(c2)CCC3)cn1	none
NS(=O)(=O)c1ccc(NC(=O)N2c3ccccc3Sc3ccccc32)cc1	UBC13 polyUb 46 (no result: SENP8 block-1) | Casp3 counter inactive | UBC13 confirm inactive
COC(=O)c1c(NC(=O)c2ccccc2C(=O)O)sc2c1CCCC2	none (no result: Apaf-1 inh, SENP6 block, UBC13 polyUb, SENP7 block, SENP8 block-2)
COc1ccc2nc(NC(=O)c3ccc4ncsc4c3)sc2c1	none
CCCCN(C)C(=O)c1ccc(Nc2nc(C(N)Cc3ccc(C(F)(F)F)cc3)cs2)nc1 (stereo not drawn)	none (no result: Apaf-1 inh, SENP6 block, UBC13 polyUb, SENP7 block, SENP8 block-2)
C=CC[C@@]12C=C(OC)C(=O)C(OC)=C1O[C@H](c1ccc3c(c1)OCO3)[C@H]2C	none
O=C(O)c1ccc(NS(=O)(=O)c2ccc3c(c2)C(=O)c2ccccc2C3=O)cc1	none
COc1cc(/C=C(\C#N)c2nc3ccccc3[nH]2)cc(OC)c1O	none (no result: Apaf-1 inh, SENP6 block, UBC13 polyUb, SENP7 block, SENP8 block-2)
COC(=O)c1c(NC(=O)c2ccccc2)sc2c1CC(C)(C)NC2(C)C	none
CC1(C)Cc2c(sc(NC(=O)C(=O)N3CCCC3)c2C(N)=O)CO1	UBC13 polyUb 86 | Casp3 counter inactive | UBC13 confirm 105
CCCC[C@H](CN[C@@H](CNC)[C@H](C)CC)NCCC12CCC(CC1)C2	UBC13 polyUb 48 | Casp3 counter inactive | UBC13 confirm inactive
NS(=O)(=O)c1ccc(N/N=C/C=C/c2ccccc2[N+](=O)[O-])cc1	none
Nc1c(C(=O)Nc2ccccc2)c2nc3ccccc3nc2n1CCCN1CCOCC1	UBC13 polyUb 64.1 | Casp3 counter inactive | UBC13 confirm 54.5
Cn1nnc2cc(NC(=O)Nc3ccccc3F)ccc21	none (no result: Apaf-1 inh, SENP6 block, UBC13 polyUb, SENP7 block, SENP8 block-2)
Cc1cc(C)cc(OCC(=O)NNC(=O)c2ccccn2)c1	UBC13 polyUb 96 | Casp3 counter inactive | UBC13 confirm 85
CCOc1ccccc1-c1nc(C(N)=O)c2[nH]c(=O)n(-c3ccc(F)cc3)c2n1	UBC13 polyUb 65 | Casp3 counter inactive | UBC13 confirm inactive
COc1ccc(S(=O)(=O)N2CCCCC2c2cc(C(=O)Nc3ccc4c(c3)OCO4)no2)cc1 (stereo not drawn)	none (no result: Apaf-1 inh, SENP6 block, UBC13 polyUb, SENP7 block, SENP8 block-2)
C=C(C)C(=O)Oc1ccc(N=Nc2ccc(C)cc2)ccc1=O	none (no result: Apaf-1 inh, SENP6 block, UBC13 polyUb, SENP7 block, SENP8 block-2)
CCCS(=O)(=O)NC(=O)C1(C)CCN(C(=O)c2ccc(OC)cc2)C1 (stereo not drawn)	none (no result: Apaf-1 inh, SENP6 block, UBC13 polyUb, SENP7 block, SENP8 block-2)
Cc1ccc(C)c(NC(=O)c2cnn3ccccc23)c1	none
